The source of these data is ChEMBL document CHEMBL1141034, “Optimization of the in vitro and in vivo properties of a novel series of 2,4,5-trisubstituted imidazoles as potent cholecystokinin-2 (CCK2) antagonists” (J Med Chem, 2005).

As usually defined, the Ki is the dissociation constant of the complex between target and ligand, obtained from inhibition or displacement. A low value points to a stronger hold on the target. Usually IC50 stands for the point on the concentration scale where inhibition reaches its midpoint. A lower IC50 goes with higher potency. By inhibition is commonly meant the relative decrease from the control value, in per cent. One may read the logD as lipophilicity at a set pH, counting ionised and neutral species.

Data set [1] concerns the target T1, Cholecystokinin receptor type A (Cavia porcellus, UniProt Q63931).
T1 sequence (Q63931 whole entry): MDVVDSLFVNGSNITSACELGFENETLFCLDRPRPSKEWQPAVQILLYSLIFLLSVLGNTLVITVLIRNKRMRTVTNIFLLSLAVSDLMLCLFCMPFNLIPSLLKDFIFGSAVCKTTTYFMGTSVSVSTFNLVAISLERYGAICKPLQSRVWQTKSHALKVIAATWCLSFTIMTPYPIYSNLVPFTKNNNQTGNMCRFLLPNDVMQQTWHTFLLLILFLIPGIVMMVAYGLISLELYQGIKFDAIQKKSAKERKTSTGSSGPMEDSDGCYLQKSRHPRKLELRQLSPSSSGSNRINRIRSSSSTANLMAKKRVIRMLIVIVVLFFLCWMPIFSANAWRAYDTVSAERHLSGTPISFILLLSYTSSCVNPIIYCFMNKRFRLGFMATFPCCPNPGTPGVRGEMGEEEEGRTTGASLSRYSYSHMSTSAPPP
Nature of the data set: Concentration required to inhibit the binding of 20 pM [125I]BH-CCK-8S radioligand to guinea pig pancreas CCK1 receptor. In a few lines:
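CCK1 sites on guinea pig pancreatic cells. Competition with 20 pM [125I]BH-CCK-8S, reported as pKI. At least three separate experiments give ± SEM. Where only two experiments were run, no error is given (approximate SEM 0.1 log units).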

The target of data set [2] is T2, Gastrin/cholecystokinin type B receptor (Canis lupus familiaris, UniProt P30552).
T2 sequence (P30552 whole entry): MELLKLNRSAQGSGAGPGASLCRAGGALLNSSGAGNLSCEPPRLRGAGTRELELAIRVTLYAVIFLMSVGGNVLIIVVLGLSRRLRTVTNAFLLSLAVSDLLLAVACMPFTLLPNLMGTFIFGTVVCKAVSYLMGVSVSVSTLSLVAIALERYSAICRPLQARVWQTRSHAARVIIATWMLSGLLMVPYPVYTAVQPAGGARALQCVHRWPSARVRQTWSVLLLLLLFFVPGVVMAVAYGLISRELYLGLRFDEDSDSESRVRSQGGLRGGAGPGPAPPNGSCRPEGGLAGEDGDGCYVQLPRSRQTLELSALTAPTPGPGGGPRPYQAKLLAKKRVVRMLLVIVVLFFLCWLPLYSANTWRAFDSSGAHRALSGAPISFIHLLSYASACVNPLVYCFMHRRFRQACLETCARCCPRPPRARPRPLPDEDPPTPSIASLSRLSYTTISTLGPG
Description: Concentration required to inhibit the binding of [125I]-BH-CCK-8S radioligand to canine gastric mucosa CCK2 receptor. In a few lines:
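Canine gastric mucosa. Competition with [125I]BH-CCK-8S for CCK2 binding sites, reported as pIC50 ± SEM.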

In data set [3] the target is T3, Gastrin/cholecystokinin type B receptor (Canis lupus familiaris) (UniProt P30552).
T3 sequence (whole entry): T2 sequence (P30552 whole entry)
Description: Percent inhibition (i.v., 1.0 mg/Kg) against dog CCK2 receptor. In a few lines:
(§1)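 Conscious dogs given a bolus iv or intraduodenally during pentagastrin-stimulated acid secretion. Result is the peak percentage inhibition of acid output in the first four collection periods (1 h) after dosing, ± SEM, with the number of replicates stated.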

In data set [4] the target is T3, Gastrin/cholecystokinin type B receptor (Canis lupus familiaris). Description: Percent inhibition (i.d., 10.0 mg/Kg) against dog CCK2 receptor. The procedure, abridged:
as §1

Data set [5] in a line: Lipophilicity was measured in octanol/buffer (pH 7.4). The class given is physicochemical. In a few lines:
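log D from partition between octanol and buffer at pH 7.4, given ± error.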

The compound `O=C(O)c1cccc(NC(=O)c2[nH]c(C3CCCCC3)nc2CCC23CC4CC(CC(C4)C2)C3)c1` gave a Ki in data set [1] of 575 nM. Further, in data set [2], the IC50 is 29.5 nM. Also, the inhibition amounted to 40% in data set [3] and 46% in data set [4]. Besides, in data set [5], the logD came to 4.12.
